Reference: ChEMBL document CHEMBL1124657, “Retinobenzoic acids. 2. Structure-activity relationships of chalcone-4-carboxylic acids and flavone-4'-carboxylic acids” (1989)
Activity calls are given as the source filed them. The calls are words filed in the database; no cut-off is given here.

Experiments:
HL-60 [1] = assay: Differentiation inducing activity towards human promyelocytic leukemia cell line HL-60 by nitroblue tetrazolium reduction assay; IA is Inactive; assay type: functional, cell-based
Outline: (§1)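 HL-60 cells in RPMI1640 with 5% FCS at 37 °C, 5% CO₂; seeded about 8 × 10⁴ cells/mL and exposed 4 days to compounds from 0.2 mM ethanol stock (final ethanol below 0.5%; ethanol-only controls). Retinoic acid run concurrently. NBT reduction: 20 min at 37 °C with 0.2% NBT and TPA 200 ng/mL in PBS/medium. Formazan-positive cells counted among at least 200 cells. Wright-Giemsa morphology also scored. Five orders of concentration covered, at least three repeats. ED50 taken from NBT data.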

HL-60 [2] = assay: Activity relative to retinoic acid in differentiating promyelocytic leukemic HL-60 cells; assay type: functional, Homo sapiens
HL-60 [3] = assay: Differentiation inducing activity towards human promyelocytic leukemia cell line HL-60 assayed by nitroblue tetrazolium reduction; assay type: functional; conditions: read-out: ED50 (the source's name); outline: as §1
HL-60 [4] = assay: Differentiation inducing activity towards human promyelocytic leukemia cell line HL-60 by nitroblue tetrazolium reduction assay;IA is inactive; assay type: functional, cell-based; outline: as §1
HL-60 [5] = assay: Differentiation inducing activity towards human promyelocytic leukemia cell line HL-60 by nitroblue tetrazolium reduction assay;IA is Inactive; assay type: functional, cell-based; outline: as §1

Structure (SMILES)	ED50 (HL-60 [1])	Relative activity (HL-60 [2])	EC50 (HL-60 [3])	ED50 (HL-60 [4])	ED50 (HL-60 [5])
O=C(O)c1ccc(/C=C/C(=O)c2ccccc2)cc1	inactive				
CC1(C)CCOc2cc3c(=O)cc(-c4ccc(C(=O)O)cc4)oc3cc21		0.017	250 nM		
CC(C)(C)c1ccc2c(=O)cc(-c3ccc(C(=O)O)cc3)oc2c1		0.0058	480 nM		
COc1ccc(C(=O)/C=C/c2ccc(C(=O)O)cc2)cc1OC	inactive				
CC(C)(C)c1ccc(C(C)(C)C)c(C(=O)/C=C/c2ccc(C(=O)O)cc2)c1		0.021	45 nM		
CC1(C)CCC(C)(C)c2cc3c(=O)cc(-c4ccc(C(=O)O)cc4)oc3cc21		27.4	0.046 nM		
CC1(C)CCC(C)(C)c2cc(/C(O)=C/C(=O)c3ccc(C(=O)O)cc3)c(O)cc21		7.6	0.063 nM		
CC1(C)CCOc2c(C(=O)/C=C/c3ccc(C(=O)O)cc3)cccc21		0.0077	690 nM		
COC(=O)c1ccc(/C=C/C(=O)c2ccc3c(c2)C(C)(C)CCC3(C)C)cc1		0.043	30 nM		
CC(C)(C)c1ccc(C(=O)/C=C/c2ccc(C(=O)O)cc2)cc1		0.039	28 nM		
CC(C)c1ccc(C(=O)/C=C/c2ccc(C(=O)O)cc2)cc1C(C)C		1.8	0.82 nM		
CC(C)(C)c1ccc(/C(O)=C/C(=O)c2ccc(C(=O)O)cc2)c(O)c1		0.0023	560 nM		
CC1=C(/C=C/C(C)=C/C=C/C(C)=C/C(=O)O)C(C)(C)CCC1 [TRETINOIN]		1	2.4 nM		
CC(C)(C)c1ccc2oc(-c3ccc(C(=O)O)cc3)cc(=O)c2c1		< 0.0001	> 1000 nM		
CC(C)(C)c1ccc(O)c(/C(O)=C/C(=O)c2ccc(C(=O)O)cc2)c1		< 0.0001	> 1000 nM		
O=C(O)c1ccc(-c2cc(=O)c3ccccc3o2)cc1				inactive	
CC1(C)CCSc2ccc(C(=O)/C=C/c3ccc(C(=O)O)cc3)cc21		< 0.0001	> 1000 nM		
Cc1ccc(/C=C/C(=O)c2ccc3c(c2)C(C)(C)CCC3(C)C)cc1					inactive

Structure (SMILES)	ED50 (HL-60 [1])	Relative activity (HL-60 [2])	EC50 (HL-60 [3])	ED50 (HL-60 [4])	ED50 (HL-60 [5])
COc1c(-c2ccc(C(=O)O)cc2)oc2cc3c(cc2c1=O)C(C)(C)CCC3(C)C		< 0.0001	> 1000 nM		
CC1(C)CCOc2ccc(C(=O)/C=C/c3ccc(C(=O)O)cc3)cc21		< 0.0001	> 1000 nM		
CC1(C)CCC(C)(C)c2cc3c(=O)c(O)c(-c4ccc(C(=O)O)cc4)oc3cc21		1.25	1.2 nM		
COC(=O)c1ccc(-c2cc(=O)c3cc4c(cc3o2)C(C)(C)CCC4(C)C)cc1		8.5	0.48 nM		
COc1cc2c(cc1C(=O)/C=C/c1ccc(C(=O)O)cc1)C(C)(C)CCC2(C)C		0.35	3.9 nM		
CC1(C)CCC(C)(C)c2cc(C(=O)/C=C/c3cccc(C(=O)O)c3)ccc21		< 0.0001	> 1000 nM		
CC1(C)CCC(C)(C)c2cc(C(=O)/C=C/c3ccc(C(=O)O)cc3)c(O)cc21		1.4	0.15 nM		
CC1(C)CCC(C)(C)c2cc(C(=O)/C=C/c3ccc(C(=O)Cl)cc3)ccc21		0.52	3.3 nM		
O=C(O)c1ccc(C(=O)/C=C(\O)c2ccccc2O)cc1	inactive				
Cc1cc2c(cc1C(=O)/C=C/c1ccc(C(=O)O)cc1)C(C)(C)CCC2(C)C		2.1	0.54 nM		
CC(C)(C)c1cc(C(=O)/C=C/c2ccc(C(=O)O)cc2)cc(C(C)(C)C)c1		6.4	0.21 nM		
CC1(C)CCC(C)(C)c2cc(C(=O)/C=C/c3ccc(C(N)=O)cc3)ccc21		< 0.0001	> 1000 nM		
CC1(C)CCC(C)(C)c2cc(C(=O)/C=C/c3ccc(C(=O)O)c(O)c3)ccc21		0.88	1.7 nM		
CCc1ccc(C(=O)/C=C/c2ccc(C(=O)O)cc2)cc1CC		0.0083	170 nM		
CC(C)(C)c1cccc(C(=O)/C=C/c2ccc(C(=O)O)cc2)c1		0.0081	160 nM		
CC1(C)CCC(C)(C)c2cc(C(=O)/C=C/c3ccc(C(=O)O)cc3)ccc21		2.8	0.64 nM		
CCCCOC(=O)c1ccc(/C=C/C(=O)c2ccc3c(c2)C(C)(C)CCC3(C)C)cc1		0.063	27 nM		
